{"data": "Results of several laboratories", "cell line": "HCT-116", "observed": "cell growth or viability", "note": "Protocols differ between the studies behind these lines. pEC50, pIC50: −log10 of the molar value."}
{"SMILES": "CCc1ccc(N=C2C(=O)Nc3ccccc32)cc1", "test": "MTT", "setting": "48 h", "measurement": "pIC50", "value": 4.19}
{"SMILES": "Nc1nc2ccc(-c3c/c(=N\\c4ccccc4NC(=O)C4CCNC4)c4ccccc4o3)cc2o1 (centres unmarked)", "test": "CCK-8", "setting": "1 µM", "measurement": "inhibition", "value": "62.6%"}
{"SMILES": "COc1cccc2c1C(=O)c1c(O)c3c(c(O)c1C2=O)C[C@@](O)(C(=O)CO)C[C@@H]3O[C@H]1C[C@H](N)[C@H](O)[C@H](C)O1", "test": "MTT", "setting": "24 h", "measurement": "pIC50", "value": 5.97}
{"SMILES": "O=c1[nH]cc(F)c(=O)[nH]1", "test": "MTT", "setting": "100 µM, 48 h", "measurement": "cell death", "value": "84.6%"}
{"SMILES": "O=C1C(=Nc2ccc(Cl)cc2Br)c2ccccc2N1Cc1ccc([N+](=O)[O-])cc1", "test": "MTT", "setting": "48 h", "measurement": "pIC50", "value": 4.60}
{"SMILES": "CCOc1ccc(C(=O)CC(SCc2ccc(Cl)cc2)C(=O)OC)cc1 (centres unmarked)", "test": "MTT", "setting": "48 h", "measurement": "pEC50", "value": 4.15}
{"SMILES": "C[C@H](N)C(=O)Nc1ccccc1/N=c1\\cc(-c2ccc3c(c2)OCCO3)oc2c([N+](=O)[O-])cccc12", "test": "CCK-8", "setting": "1 µM", "measurement": "inhibition", "value": "12.7%"}
{"SMILES": "CCOc1ccc(-c2cc(C(=O)O)c(-c3ccc(Cl)cc3)o2)cc1", "test": "MTT", "setting": "48 h", "measurement": "pEC50", "value": 4.11}
{"SMILES": "NCCC(=O)Nc1ccccc1/N=c1\\cc(-c2ccc3c(c2)OCO3)oc2ccccc12", "test": "CCK-8", "setting": "1 µM", "measurement": "inhibition", "value": "10.8%"}
{"SMILES": "COc1cc(C=NNC(=O)c2nc3ccccc3s2)ccc1O", "test": "MTT", "setting": "100 µM, 48 h", "measurement": "cell death", "value": "44.6%"}
{"SMILES": "O=C1Nc2ccccc2C1=Nc1ccc(Cl)cc1", "test": "MTT", "setting": "48 h", "measurement": "pIC50", "value": "< 4.00"}
{"SMILES": "COc1ccc(C=NNC(=O)c2nc3ccccc3s2)cc1O", "test": "MTT", "setting": "100 µM, 48 h", "measurement": "cell death", "value": "33.5%"}
{"SMILES": "COc1cc(N=C2C(=O)N(Cc3ccccc3)c3ccccc32)cc(OC)c1", "test": "MTT", "setting": "48 h", "measurement": "pIC50", "value": 5.06}
{"SMILES": "Oc1cccc(-c2nc(N3CCOCC3)c3oc4ncccc4c3n2)c1", "test": "CCK-8", "setting": "1 µM", "measurement": "inhibition", "value": "12.5%"}
